Data from ChEMBL document CHEMBL1125763, “Structure-activity studies of antitumor agents based on pyrrolo[1,2-a]benzimidazoles: new reductive alkylating DNA cleaving agents” (J Med Chem, 1991).
One block for each compound: values may come before it.

Assays:
WiDr = test: In vitro inhibition of WiDr colon cancer cell line; format: functional, cell-based; conditions: Homo sapiens
Procedure, shortened: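 Cells plated at 50 000 per well in 96-well trays. Drugs dissolved in DMSO as stock, then diluted in buffer and added to wells. IC50 was calculated from concentration–survival curves over a concentration range giving 0–100% survival.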

SW480 = test: In vitro inhibition of SW480 colon cancer cell line; format: functional, cell-based; conditions: Homo sapiens
Procedure, shortened: (§1)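 Cell growth inhibition: cells plated at 50 000/well; drugs dissolved in DMSO as stock and diluted in buffer before addition. IC50 taken from concentration-survival curves over a range of concentrations giving 0-100% survival.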

A2780 [1] = test: In vitro inhibition of 2780/S ovarian cancer cell line; format: functional, cell-based; conditions: Homo sapiens; procedure, shortened: as §1
2008/R [2] = test: In vitro inhibition of 2008/R ovarian cancer cell line; NA= Not achievable; format: functional, cell-based, Homo sapiens; procedure, shortened: as §1
A2780 [3] = test: In vitro inhibition of 2780/DOX ovarian cancer cell line; format: functional, cell-based; conditions: Homo sapiens; procedure, shortened: as §1
RPMI-8226 [4] = test: In vitro inhibition of […] myeloma cancer cell line; format: functional, cell-based; conditions: Homo sapiens; procedure, shortened: as §1
2008/S [5] = test: In vitro inhibition of 2008/S ovarian cancer cell line; NA= Not achievable; format: functional, cell-based, Homo sapiens; procedure, shortened: as §1
2008/S [6] = test: In vitro inhibition of 2008/S ovarian cancer cell line; format: functional, cell-based; conditions: Homo sapiens; procedure, shortened: as §1
RPMI-8226 [7] = test: Dose-Response relationship for DNA single-strand cleavage with the compound in human 8226 multiple myeloma cells at a concentration of 10 ug/mL x1 hr; format: functional
RPMI-8226 [8] = test: Dose-Response relationship for DNA single-strand cleavage with the compound in human 8226 multiple myeloma cells at a concentration of 0.1 ug/mL x1 hr.; format: functional
RPMI-8226 [9] = test: Dose-Response relationship for DNA single-strand cleavage with the compound in human 8226 multiple myeloma cells at a concentration of 1.0 ug/mL x1 hr; format: functional
2008/R [10] = test: In vitro inhibition of 2008/R ovarian cancer cell line; format: functional, cell-based; conditions: Homo sapiens; procedure, shortened: as §1
Ovarian carcinoma cell = test: Inhibitory activity against ovarian cancer cell line; NA= Not achievable; format: functional, cell-based, Homo sapiens
Procedure, shortened: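 Fresh human tumor chemosensitivity assay: ovarian cancers removed surgically from patients, minced, and plated on soft agar as a single-cell suspension.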

Structure (SMILES): CC(=O)NC1=C(C)C(=O)c2c(nc3n2CCC3OC(C)=O)C1=O (configuration not stated)
IC50 (WiDr): 6000 nM

Structure (SMILES): CC1=C(N2CC2)C(=O)c2nc3n(c2C1=O)CCC3
IC50 (WiDr): 15 nM

Structure (SMILES): CC(=O)NC1=C(C)C(=O)c2c(nc3n2CCC3)C1=N
IC50 (WiDr): 10000 nM

Structure (SMILES): CC1=C(N(C)C)C(=O)c2nc3n(c2C1=O)CCC3OC(N)=O (configuration not stated)
IC50 (WiDr): 13000 nM

Structure (SMILES): CC1=C(N(C)C)C(=O)c2nc3n(c2C1=O)CCC3
IC50 (WiDr): 13000 nM

Structure (SMILES): CC(=O)NC1=C(C)C(=O)c2c(nc3n2CCC3OC(N)=O)C1=O (configuration not stated)
IC50 (WiDr): 16000 nM

Structure (SMILES): CC1=C(N2CC2)C(=O)c2nc3n(c2C1=O)CCC3OC(N)=O (configuration not stated)
IC50 (SW480): 19 nM
IC50 (WiDr): 100 nM
IC50 (A2780 [1]): 100 nM
IC50 (2008/R [2]): Not Active
IC50 (A2780 [3]): 200 nM
IC50 (RPMI-8226 [4]): 140 nM
IC50 (2008/S [5]): Not Active

Structure (SMILES): CC1=CC(=O)c2nc3n(c2C1=O)CCC3OC(N)=O (configuration not stated)
IC50 (WiDr): 10000 nM

Structure (SMILES): CC(=O)OC1CCn2c1nc1c2C(=O)C(C)=C(N2CC2)C1=O (configuration not stated)
IC50 (SW480): 9 nM
IC50 (WiDr): 10 nM
IC50 (A2780 [1]): 0.6 nM
IC50 (2008/S [6]): 7 nM
Cleavage (RPMI-8226 [7]): 469
Cleavage (RPMI-8226 [8]): 59
IC50 (A2780 [3]): 16 nM
IC50 (RPMI-8226 [4]): 100 nM
Cleavage (RPMI-8226 [9]): 321
IC50 (2008/R [10]): 7 nM
IC50 (Ovarian carcinoma cell): Not Active

Structure (SMILES): CC(=O)OC1CCn2c1nc1c2C(=O)C(C)=C(N(C)C)C1=O (configuration not stated)
IC50 (WiDr): 10000 nM

Continued by falling IC50 (WiDr), values first:

IC50 (WiDr): 500 nM
Structure (SMILES): CC(=O)NC1=C(C)C(=O)c2c(nc3n2CCC3)C1=O

IC50 (WiDr): 300 nM
Structure (SMILES): CC(=O)OC1CCn2c1nc1c2C(=O)C(C)=CC1=O (configuration not stated)

IC50 (WiDr): 280 nM
Structure (SMILES): CC(=O)OC1CCn2c1nc1c2C(=O)C(C)=C(NC(=O)CCl)C1=N (configuration not stated)

IC50 (WiDr): 150 nM
Structure (SMILES): CC(=O)NC1=C(C)C(=O)c2c(nc3n2CCC3OC(C)=O)C1=N (configuration not stated)

IC50 (SW480): 7 nM
IC50 (WiDr): 10 nM
IC50 (A2780 [1]): 100 nM
IC50 (2008/R [2]): Not Active
IC50 (A2780 [3]): 200 nM
IC50 (RPMI-8226 [4]): 200 nM
IC50 (2008/S [5]): Not Active
Structure (SMILES): CO[C@@]12[C@H](COC(N)=O)C3=C(C(=O)C(C)=C(N)C3=O)N1C[C@@H]1N[C@@H]12 [MITOMYCIN]
